This is an account of results in ChEMBL document CHEMBL1144660, “Docking and hydropathic scoring of polysubstituted pyrrole compounds with antitubulin activity” (Bioorg Med Chem, 2008).

For test [1], the system named is MDA-MB-435. As to the kind of experiment: Antiproliferative activity against human MDA-MB-435 cells after 48 hrs by SRB assay. It counts as functional, cell-based. The conditions noted are these: MDA-MB-435, 48 h.
Test [2] can be described thus: Inhibition of tubulin polymerization in rat A10 cells after 18 hrs by indirect immunofluorescence technique. In kind it is cell-based. In a few lines:
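A-10 cells were exposed to a range of concentrations for 18 hr, fixed, and stained with a β-tubulin antibody for microtubules and with DAPI for DNA. Percent microtubule loss was scored visually at each concentration, averaged over 3 independent experiments, and plotted against concentration to calculate EC50.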

Usually IC50 stands for the midpoint of a concentration-inhibition curve. Broadly, the EC50 is the concentration giving half of the maximal effect. For `CCOC(=O)c1[nH]c(Br)c(-c2cccc(OC)c2)c1Br`, the IC50 in test [1] (read-out: IC50) is 278 nM; in test [1] (read-out: Log IC50 (converted)), 282 nM. In test [2], this compound showed an EC50 of 2.4 µM.

`COC(=O)c1c(-c2ccc(OC)c(OC)c2)c(-c2ccc(OC)c(OC)c2)cn1CCc1ccc(OC)c(OC)c1`: the IC50 in test [1] (read-out: IC50) and in test [1] (read-out: Log IC50 (converted)) was 10000 nM throughout. In test [2], the half-maximal effective concentration (EC50) is > 50 µM.

Take `CCOC(=O)c1cc(-c2ccc(OC)cc2)c(C(=O)c2ccc(OC)cc2)[nH]1`: the half-maximal inhibitory concentration (IC50) in test [1] (read-out: IC50) is 2600 nM; in test [1] (read-out: Log IC50 (converted)), 2630 nM. In test [2], the concentration for a half-maximal effect (EC50) was > 50 µM.

On to `CCOC(=O)c1[nH]c(C(=O)c2ccc(OC)cc2)c(-c2ccc(OC)cc2)c1Br`, for which the results for the half-maximal inhibitory concentration (IC50) in test [1] (read-out: IC50) and in test [1] (read-out: Log IC50 (converted)) were 1900 nM and 1910 nM, respectively. In test [2], the EC50 was > 50 µM.

Consider `CCOC(=O)c1c[nH]c(C(=O)c2ccc(OC)cc2)c1-c1ccc(OC)cc1`, for which the IC50 in test [1] (read-out: IC50) and in test [1] (read-out: Log IC50 (converted)) was 10000 nM throughout. For the same compound, the concentration for a half-maximal effect (EC50) in test [2] was > 50 µM.

For the compound `CCOC(=O)c1[nH]c(Br)c(-c2ccc(Cl)cc2)c1Br`, the IC50 in test [1] (read-out: IC50) was 919 nM; in test [1] (read-out: Log IC50 (converted)), 912 nM. Moreover, in test [2], the EC50 was > 50 µM.

As for `CCOC(=O)c1[nH]c(Br)c(-c2ccc(OC)cc2)c1Br`, the half-maximal inhibitory concentration (IC50) in test [1] (read-out: IC50) was 361 nM; in test [1] (read-out: Log IC50 (converted)), 363 nM. The compound further gave an EC50 in test [2] of 5.1 µM.

For `CCOC(=O)c1[nH]c(Br)c(-c2ccc3ccccc3c2)c1Br`, the figures for the IC50 in test [1] (read-out: IC50) and in test [1] (read-out: Log IC50 (converted)) were 1400 nM and 1410 nM, respectively. For the same compound, the EC50 in test [2] came to 7.5 µM.

With `CCOC(=O)c1[nH]c(Br)c(-c2ccc(Br)cc2)c1Br`, the IC50 in test [1] (read-out: IC50) was 312 nM; in test [1] (read-out: Log IC50 (converted)) it was 309 nM. Also, in test [2], the concentration giving a half-maximal response (EC50) is > 50 µM.

In the case of `CCOC(=O)c1[nH]c(C(=O)c2ccc(OC)cc2)c(-c2ccc(OC)cc2)c1-c1ccc(OC)cc1`, the IC50 is 4200 nM in test [1] (read-out: IC50) and 4270 nM in test [1] (read-out: Log IC50 (converted)). The EC50 in test [2] is > 50 µM.

In the case of `CCOC(=O)c1[nH]c(Br)c(-c2ccccc2)c1Br`, the IC50 in test [1] (read-out: IC50) and in test [1] (read-out: Log IC50 (converted)) was 10000 nM in each case. Further, in test [2], the concentration for a half-maximal effect (EC50) was > 50 µM.

For `COc1ccc(C(=O)c2[nH]c(C(=O)c3ccc(OC)cc3)c(-c3ccc(OC)cc3)c2-c2ccc(OC)cc2)cc1`, the figures for the IC50 in test [1] (read-out: IC50) and in test [1] (read-out: Log IC50 (converted)) were > 20000 nM and 200000 nM, respectively. Further, the EC50 in test [2] was > 50 µM.

With `CCOC(=O)c1[nH]c(Br)c(-c2ccc(C)cc2)c1Br`, the IC50 in test [1] (read-out: IC50) was 2200 nM; in test [1] (read-out: Log IC50 (converted)) it was 2000 nM. In addition, in test [2], the EC50 is > 50 µM.

Regarding `CCOC(=O)c1cc(-c2ccc(OC)cc2)c(Cl)[nH]1`, the IC50 in test [1] (read-out: IC50) is 5000 nM; in test [1] (read-out: Log IC50 (converted)), 5010 nM. The concentration giving a half-maximal response (EC50) in test [2] is > 50 µM.

For `CCOC(=O)c1[nH]c(Br)c(-c2ccc(OC)c(OC)c2)c1Br`, in test [1] (read-out: Log IC50 (converted)), the IC50 was 18.2 nM.

With `COc1cc2c(c(OC)c1OC)-c1ccc(OC)c(=O)cc1C(NC(=O)CS)CC2` (centres undefined), the IC50 in test [1] (read-out: IC50) and in test [1] (read-out: Log IC50 (converted)) was 2000 nM throughout.

As for `CCOC(=O)c1[nH]c(Br)c(-c2cc(OC)c(OC)c(OC)c2)c1Br`, the IC50 in test [1] (read-out: IC50) was 13000 nM; in test [1] (read-out: Log IC50 (converted)) it was 12900 nM. The EC50 in test [2] is > 50 µM.

For `CCOC(=O)c1[nH]c(Br)c(-c2cc(OC)c(OC)cc2Br)c1Br`, the figures for the IC50 in test [1] (read-out: IC50) and in test [1] (read-out: Log IC50 (converted)) were 1100 nM and 1120 nM, respectively. In test [2], this compound showed an EC50 of 7.1 µM.

Consider `CCOC(=O)c1[nH]cc(-c2ccc(OC)cc2)c1-c1ccc(OC)cc1`, for which the IC50 in test [1] (read-out: IC50) is > 10000 nM; in test [1] (read-out: Log IC50 (converted)), 100000 nM. In test [2], the EC50 was > 50 µM.
